Test results from ChEMBL document CHEMBL3244057, “Diazepines. 5. Synthesis and biological action of 6-phenyl-4H-pyrrolo[1,2-a][1,4]benzodiazepines” (J Med Chem, 1978).

Key:
[1] = test system: Mus musculus; assay: Muscle relaxant activity in po dosed ddY mouse; assay type: functional
Procedure, shortened: (§1)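 Male ddY mice (18–24 g) were dosed orally with compound suspended in 5% arabic gum, six mice per dose. Three or four doses were chosen from 100, 30, 10, 3, 1, 0.3 and 0.1 mg/kg. ED50 was calculated by the Litchfield-Wilcoxon method. Muscle relaxation was scored on an inclined wooden board, and fighting was induced by electrofootshock.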

[2] = test system: Mus musculus; assay: Toxicity in po dosed ddY mouse assessed as motor incoordination by rotarod test; assay type: organism-based; conditions: in vivo; procedure, shortened: as §1
[3] = test system: Mus musculus; assay: Induction of sedative activity in po dosed ddY mouse assessed as potentiation of thiopental-induced response; assay type: functional; procedure, shortened: as §1
[4] = test system: Mus musculus; assay: Anticonvulsant activity in po dosed ddY mouse assessed as reduction of pentylenetetrazole-induced seizure; assay type: functional; procedure, shortened: as §1
[5] = test system: Mus musculus; assay: Anticonvulsant activity in po dosed ddY mouse assessed as reduction of maximal electroshock-induced seizure; assay type: functional
[6] = test system: Mus musculus; assay: Taming activity in po dosed electrofootshock-induced fighting ddY mouse; assay type: functional; procedure, shortened: as §1
[7] = Acute toxicity in po dosed ddY mouse assessed as mortality measured for 2 weeks; assay type: organism-based; conditions: in vivo
Procedure, shortened: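 Male ddY mice (18–24 g) were dosed orally with compound suspended in 5% arabic gum. Groups of four received 1000 or 2000 mg/kg, and a group of eight received 3000 mg/kg. Deaths were recorded over a 2-week observation period.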

[8] = Ratio of compound ED50 to diazepam ED50 for toxicity in po dosed ddY mouse assessed as motor incoordination; assay type: organism-based; conditions: in vivo, read-out: Ratio ED50

| Compound | ED50 [1] [mg/kg] | ED50 [2] [mg/kg] | ED50 [3] [mg/kg] | ED50 [4] [mg/kg] | ED50 [5] [mg/kg] | ED50 [6] [mg/kg] | LD50 at 336 h [7] [mg/kg] | selectivity ratio [8] |
| --- | --- | --- | --- | --- | --- | --- | --- | --- |
| Cc1cc(C)n2c1CN=C(c1c(F)cccc1F)c1cc(Cl)ccc1-2 | 6.4 | 16.2 | 0.7 |  |  |  |  |  |
| Cc1cc2n(c1C)-c1ccc(Cl)cc1C(c1ccccc1Cl)=NC2 |  | 40 | 2.6 |  |  |  |  |  |
| Fc1ccccc1C1=NCc2cccn2-c2ccc(Cl)cc21 | > 100 | > 100 | 5.2 | 100 | > 100 | 39 |  |  |
| CN1C(=O)CN=C(c2ccccc2)c2cc(Cl)ccc21 [DIAZEPAM] | 0.6 | 5.4 | 0.3 | 0.6 |  |  |  |  |
| Cc1cc2n(c1C)-c1ccccc1C(c1ccccc1)=NC2 | > 100 | > 100 | > 30 | > 100 | > 100 | > 100 |  |  |
| Cc1ccc2n1-c1ccc(Cl)cc1C(c1ccccc1)=NC2 | > 100 | > 100 | 46 | 100 | > 100 | > 100 |  |  |
| CCc1cc2n(c1C)-c1ccc(Cl)cc1C(c1ccccc1Cl)=NC2 |  | 16.2 | 0.6 |  |  |  |  |  |
| Clc1ccc2c(c1)C(c1ccccc1)=NCc1cccn1-2 |  | > 100 | 44 |  |  |  |  |  |
| Cc1cc2n(c1C)-c1ccc(Cl)cc1C(c1ccccc1)=NC2 |  | > 100 | 21 |  |  |  |  |  |
| Cc1cc(C)n2c1CN=C(c1ccccc1Cl)c1cc(Cl)ccc1-2 |  | 15.5 | 0.34 | 1.4 |  |  | 930 | 2 |
| Cc1ccc2n1-c1ccc(Cl)cc1C(c1ccccc1F)=NC2 |  | > 100 | 6.9 |  |  |  |  |  |
| CCc1cc2n(c1C)-c1ccc(Cl)cc1C(c1c(F)cccc1F)=NC2 |  | > 100 | 3 | 16.6 |  |  |  |  |
| Cc1ccc2n1-c1ccc(Cl)cc1C(c1ccccc1Cl)=NC2 |  | 100 | 2.8 |  |  |  |  |  |
| Clc1ccc2c(c1)C(c1ccccc1Cl)=NCc1cccn1-2 |  | > 100 | 18 |  |  |  |  |  |
| Cc1ccc2n1-c1ccc([N+](=O)[O-])cc1C(c1ccccc1)=NC2 | > 100 | > 100 | 5.8 | ≥ 100 | > 100 | > 100 |  |  |
| Cc1cc2n(c1C)-c1ccc(Cl)cc1C(c1ccccc1F)=NC2 |  | > 100 | 8 |  |  |  |  |  |
| Cc1cc(C)n2c1CN=C(c1ccccc1F)c1cc(Cl)ccc1-2 | 20.5 | > 30 | 2.4 |  |  |  |  |  |
| CCc1cc2n(c1C)-c1ccc(Cl)cc1C(c1ccccc1F)=NC2 |  | > 100 | 2.2 |  |  |  |  |  |
| Cc1ccc2n1-c1ccccc1C(c1ccccc1)=NC2 | > 100 | > 100 | 22 | > 100 | > 100 | > 100 |  |  |
